Calls of active or inactive are those of the source. No cut-off for these calls is given here.
Experiments:
[1] = test system: SK-BR-3; assay: Cell cycle arrest in human SKBR3 cells assessed as accumulation at S phase at 5 nM after 24 hrs by propidium iodide staining-based FACS flow cytometric analysis (reference value: 16.34%); format: functional
[2] = test system: SK-BR-3; assay: Antiproliferative activity against human SKBR3 cells after 48 hrs by MTT assay; format: functional, cell-based; settings: SK-BR-3, 48 h
Outline: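 MTT assay on SKBR-3 cells (RPMI 1640, 10% heat-inactivated FBS, 37 °C, 5% CO2), seeded 24 h before dosing, then exposed 48 h to a concentration series in DMSO (final ≤0.1%) with vehicle-matched controls. Afterwards 0.5 mg/mL MTT for 2 h, formazan dissolved in DMSO, A570 read, six replicates. IC50 from nonlinear regression.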

[3] = species on record: Bos taurus; assay: Inhibition of bovine brain tubulin polymerization at 1 uM after 15 mins by spectrophotometric analysis relative to control in presence of GTP
[4] = test system: SK-BR-3; assay: Effect on EIF4E protein level human SKBR3 cells at 5 to 15 nM after 24 hrs by Western blotting analysis; format: functional, cell-based
[5] = test system: SK-BR-3; assay: Effect on total HSP27 protein level human SKBR3 cells at 5 to 15 nM after 24 hrs by Western blotting analysis; format: functional, cell-based
[6] = test system: SK-BR-3; assay: Effect on HER2 protein level human SKBR3 cells at 5 to 15 nM after 24 hrs by Western blotting analysis; format: functional, cell-based
[7] = test system: SK-BR-3; assay: Cell cycle arrest in human SKBR3 cells assessed as accumulation at G1 phase at 50 nM after 24 hrs by propidium iodide staining-based FACS flow cytometric analysis (reference value: 69.63%); format: functional
[8] = test system: SK-BR-3; assay: Cell cycle arrest in human SKBR3 cells assessed as accumulation at subG1 phase at 1 nM after 24 hrs by propidium iodide staining-based FACS flow cytometric analysis (reference value: 3.23%); format: functional
[9] = target: Heat shock protein beta-1 (Homo sapiens) (UniProt P04792); assay: Inhibition of HSP27 (unknown origin) assessed as increase in DTT-induced insulin B chain aggregation at 10 uM incubated for 5 mins prior to DTT-treatment measured after 30 mins by spectrophotometric analysis relative to control
Sequence of Heat shock protein beta-1 (Homo sapiens) (P04792 whole entry): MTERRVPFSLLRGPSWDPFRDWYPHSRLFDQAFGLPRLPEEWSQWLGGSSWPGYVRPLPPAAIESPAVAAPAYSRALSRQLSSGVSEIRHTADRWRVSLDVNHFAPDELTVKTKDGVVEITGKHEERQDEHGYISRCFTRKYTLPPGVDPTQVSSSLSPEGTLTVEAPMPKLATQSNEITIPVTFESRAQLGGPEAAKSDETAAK

[10] = test system: SK-BR-3; assay: Cell cycle arrest in human SKBR3 cells assessed as accumulation at G1 phase at 1 nM after 24 hrs by propidium iodide staining-based FACS flow cytometric analysis (reference value: 69.63%); format: functional
[11] = test system: SK-BR-3; assay: Effect on STAT3 protein level human SKBR3 cells at 5 to 15 nM after 24 hrs by Western blotting analysis; format: functional, cell-based
[12] = test system: SK-BR-3; assay: Cell cycle arrest in human SKBR3 cells assessed as accumulation at G1 phase at […] after 24 hrs by propidium iodide staining-based FACS flow cytometric analysis (reference value: 69.63%); format: functional
[13] = test system: SK-BR-3; assay: Induction of HSP27 phosphorylation in human SKBR3 cells at 5 to 15 nM after 24 hrs by Western blotting analysis; format: functional, cell-based
Outline: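 SKBR-3 cells exposed to 5, 10 and 15 nM for 24 h against DMSO, then lysed, sonicated and spun at 12000g for 10 min. 30 μg protein run on 10% SDS-PAGE and transferred to PVDF. Blocked with 5% milk in PBST, probed with specific primary antibodies and an HRP secondary. pHsp27 bands quantified and normalised to β-actin.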

[14] = test system: SK-BR-3; assay: Induction of apoptosis in human SKBR3 cells assessed as increase in cleaved caspase-3 protein level at 5 to 15 nM after 24 hrs by Western blotting analysis; format: functional, cell-based
Outline: (§1)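 SKBR-3 cells treated 24 h with 5, 10 and 15 nM against DMSO. Lysates (60 μg protein) resolved on 10% SDS-PAGE, transferred to PVDF, blocked in 5% milk/PBST and immunoblotted for cleaved caspase 3 and cleaved PARP with an HRP secondary.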

[15] = species on record: Bos taurus; assay: Inhibition of bovine brain tubulin polymerization after 20 mins by spectrophotometric analysis in presence of GTP
[16] = test system: SK-BR-3; assay: Effect on HSP70 protein level human SKBR3 cells at 5 to 15 nM after 24 hrs by Western blotting analysis; format: functional, cell-based
[17] = test system: SK-BR-3; assay: Cell cycle arrest in human SKBR3 cells assessed as accumulation at S phase at 50 nM after 24 hrs by propidium iodide staining-based FACS flow cytometric analysis (reference value: 16.34%); format: functional
[18] = test system: SK-BR-3; assay: Cell cycle arrest in human SKBR3 cells assessed as accumulation at G2/M phase at 50 nM after 24 hrs by propidium iodide staining-based FACS flow cytometric analysis (reference value: 10.77%); format: functional
[19] = test system: SK-BR-3; assay: Cell cycle arrest in human SKBR3 cells assessed as accumulation at S phase at 1 nM after 24 hrs by propidium iodide staining-based FACS flow cytometric analysis (reference value: 16.34%); format: functional
[20] = test system: SK-BR-3; assay: Cell cycle arrest in human SKBR3 cells assessed as accumulation at G2/M phase at 5 nM after 24 hrs by propidium iodide staining-based FACS flow cytometric analysis (reference value: 10.77%); format: functional
[21] = test system: SK-BR-3; assay: Induction of apoptosis in human SKBR3 cells assessed as increase in cleaved PARP protein level at 5 to 15 nM after 24 hrs by Western blotting analysis; format: functional, cell-based; outline: as §1
[22] = test system: SK-BR-3; assay: Cell cycle arrest in human SKBR3 cells assessed as accumulation at subG1 phase at […] after 24 hrs by propidium iodide staining-based FACS flow cytometric analysis (reference value: 3.23%); format: functional
[23] = test system: SK-BR-3; assay: Cell cycle arrest in human SKBR3 cells assessed as accumulation at subG1 phase at 5 nM after 24 hrs by propidium iodide staining-based FACS flow cytometric analysis (reference value: 3.23%); format: functional
[24] = test system: SK-BR-3; assay: Cell cycle arrest in human SKBR3 cells assessed as accumulation at subG1 phase at 50 nM after 24 hrs by propidium iodide staining-based FACS flow cytometric analysis (reference value: 3.23%); format: functional
[25] = test system: SK-BR-3; assay: Cell cycle arrest in human SKBR3 cells assessed as accumulation at G1 phase at 5 nM after 24 hrs by propidium iodide staining-based FACS flow cytometric analysis (reference value: 69.63%); format: functional
[26] = test system: SK-BR-3; assay: Cell cycle arrest in human SKBR3 cells assessed as accumulation at S phase at […] after 24 hrs by propidium iodide staining-based FACS flow cytometric analysis (reference value: 16.34%); format: functional
[27] = test system: SK-BR-3; assay: Cell cycle arrest in human SKBR3 cells assessed as accumulation at G2/M phase at […] after 24 hrs by propidium iodide staining-based FACS flow cytometric analysis (reference value: 10.77%); format: functional
[28] = test system: SK-BR-3; assay: Cell cycle arrest in human SKBR3 cells assessed as accumulation at G2/M phase at 1 nM after 24 hrs by propidium iodide staining-based FACS flow cytometric analysis (reference value: 10.77%); format: functional

COc1ccc(OC)c(COc2cc(NC(=O)c3ccc(I)cc3)ccc2N(C)S(C)(=O)=O)c1 was tested, and the Activity [1] was 9.51%, the IC50 [2] was 1.21 nM and the inhibition [3] was 64%. For the same compound, the Activity [4] was “inactive”, the Activity [5] was “inactive” and the Activity [6] was “inactive”. It also gave an Activity [7] of 31.22%, an Activity [8] of 14.73% and an inhibition [9] of 27%. For the same compound, the Activity [10] was 66.68%, the Activity [11] was “inactive” and the Activity [12] was 60.08%. For the same compound, the Activity [13] was “Active”, the Activity [14] was “Active” and the inhibition [15] was “Dose-dependent effect”. For the same compound, the Activity [16] was “inactive”, the Activity [17] was 11.39% and the Activity [18] was 24.32%. For the same compound, the Activity [19] was 8.45%, the Activity [20] was 13.76% and the Activity [21] was “Active”. It also gave an Activity [22] of 22.02%, an Activity [23] of 24.27% and an Activity [24] of 32.88%. The Activity [25] was 51.84%, the Activity [26] was 9.49% and the Activity [27] was 8.1%. For the same compound, the Activity [28] was 9.24%.
